{"source": "ChEMBL document CHEMBL4706641", "about": "“Novel Carboline Fungal Histone Deacetylase (HDAC) Inhibitors for Combinational Treatment of Azole-Resistant Candidiasis” (J Med Chem, 2021)", "key": {"Candida albicans [1]": {"system": "Candida albicans", "assay": "Down regulation of CDR2 mRNA expression in Candida albicans 0304103 at 32 ug/ml incubated for 24 hrs in presence of 32 ug/ml fluconazole by RT-PCR analysis", "type": "functional", "conditions": "dose 32.0 µg/ml", "outline": "(§1)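 C. albicans 0304103 (initial 1 × 10⁶ cells/mL) treated with DMSO, fluconazole 32 μg/mL, compound 32 μg/mL, or both in YEPD medium, 35 °C for 24 h. Total RNA extracted, reverse transcribed, real-time PCR for 40 cycles; fold change by 2^−ΔΔCt with ACT1 as internal control.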"}, "Candida albicans [2]": {"system": "Candida albicans", "assay": "Inhibition of biofilm formation in Candida albicans 0304103 at 64 ug/ml incubated for 24 hrs in presence of fluconazole by XTT reduction assay", "type": "functional, organism-based", "conditions": "dose 64.0 µg/ml", "outline": "(§2)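 C. albicans 0304103 at 1.0 × 10⁶ CFU/mL in RPMI 1640 allowed to adhere 90 min at 37 °C, washed with PBS, then fresh medium with fluconazole 2–32 μg/mL and/or compound 0.12–64 μg/mL added; 24 h at 37 °C. Biofilm metabolic activity by XTT reduction, OD490. Three independent experiments.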"}, "Candida albicans [3]": {"system": "Candida albicans", "assay": "Antifungal activity against Candida albicans 9172 incubated for 48 hrs by microdilution assay", "type": "functional", "outline": "(§3)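 Checkerboard broth microdilution per CLSI M27-A3 (modified), clinical Candida isolates. Exponential cells in RPMI 1640 (MOPS-buffered) at 10³ cells/mL; fluconazole 0.25–64 μg/mL crossed with test compound 2–64 μg/mL (final). 48 h at 35 °C; OD630 read with background subtracted. MIC80 = 80% growth inhibition; FICI ≤0.5 synergy, >4 antagonism.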"}, "Candida albicans [4]": {"system": "Candida albicans", "assay": "Antifungal activity against Candida albicans 0304103 infected in ICR mouse model of candidiasis assessed as reduction in morphological changes of budded-to-hyphal transition at 10 mg/kg, ip dosed 24 hrs post infection and measured after 5 days by H and E staining based microscopical analysis", "type": "functional, organism-based", "conditions": "time 5.0 day", "outline": "(§4)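 Two ICR mice per group, infected and treated as in the kidney burden model (IV 5 × 10⁵ C. albicans 0304103; IP compound 10 mg/kg, fluconazole 1 mg/kg, or combination, 5 days). Kidneys fixed in 4% paraformaldehyde, paraffin-embedded, 4 μm sections, H&E stained, examined at 40× and 200×.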"}, "Candida albicans [5]": {"system": "Candida albicans", "assay": "Synergistic antifungal activity against Candida albicans 0304103 assessed as potentiation of fluconazole antifungal activity incubated for 48 hrs in presence of fluconazole by checkerboard microdilution assay", "type": "functional, organism-based", "outline": "as §3"}, "Candida albicans [6]": {"system": "Candida albicans", "assay": "Synergistic antifungal activity against Candida albicans 9172 incubated for 48 hrs in presence of fluconazole by microdilution assay", "type": "functional", "outline": "as §3"}, "Pichia kudriavzevii [7]": {"system": "Pichia kudriavzevii", "assay": "Antifungal activity against Candida krusei 10153 incubated for 48 hrs by microdilution assay", "type": "functional", "outline": "as §3"}, "Pichia kudriavzevii [8]": {"system": "Pichia kudriavzevii", "assay": "Synergistic antifungal activity against Candida krusei 10153 assessed as potentiation of fluconazole antifungal activity by measuring FICI incubated for 48 hrs in presence of fluconazole by checkerboard microdilution assay", "type": "functional", "outline": "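Checkerboard broth microdilution per CLSI M27-A3 (modified), clinical Candida isolates. 48 h at 35 °C; OD630 read with background subtracted. MIC80 = 80% growth inhibition; FICI ≤0.5 synergy, >4 antagonism.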"}, "Candida albicans [9]": {"system": "Candida albicans", "assay": "Synergistic antifungal activity against Candida albicans 4108 incubated for 48 hrs in presence of fluconazole by microdilution assay", "type": "functional", "outline": "as §3"}, "Candida albicans [10]": {"system": "Candida albicans", "assay": "Antifungal activity against Candida albicans 0304103 infected in ICR mouse model of candidiasis assessed as reduction in morphological changes of budded-to-hyphal transition at 10 mg/kg, ip dosed 24 hrs post infection and co-treated with 1 mg/kg, ip fluconazole and measured after 5 days by H and E staining based microscopical analysis", "type": "functional, organism-based", "conditions": "time 5.0 day", "outline": "as §4"}, "Candida albicans [11]": {"system": "Candida albicans", "assay": "Antifungal activity against Candida albicans 0304103 at 32 ug/ml incubated for 48 hrs by microdilution assay", "type": "functional, organism-based", "conditions": "dose 32.0 µg/ml"}, "Candida albicans [12]": {"system": "Candida albicans", "assay": "Induction of morphological changes in Candida albicans assessed as reduction in morphological conversion from yeast to hypha forms at 32 ug/ml incubated for 3 hrs in presence of 32 ug/ml fluconazole by inverse fluorescence microscopy", "type": "functional, organism-based", "conditions": "dose 32.0 µg/ml", "outline": "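Exponential C. albicans at 2 × 10⁶ cells/mL in Spider medium (hypha-inducing), drugs alone or combined, DMSO control; 3 h at 37 °C, then observed and photographed by inverted fluorescence microscopy. Three independent experiments.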"}, "Candida albicans [13]": {"system": "Candida albicans", "assay": "Up-regulation of CDR2 mRNA expression in Candida albicans 0304103 at 32 ug/ml incubated for 24 hrs by RT-PCR analysis", "type": "functional", "conditions": "dose 32.0 µg/ml", "outline": "as §1"}, "[14]": {"assay": "Toxicity in human L02 cells", "type": "cell-based"}, "Candida albicans [15]": {"system": "Candida albicans", "assay": "Synergistic antifungal activity against Candida albicans 0304103 incubated for 48 hrs in presence of fluconazole by microdilution assay", "type": "functional", "outline": "as §3"}, "Candida albicans [16]": {"system": "Candida albicans", "assay": "Down regulation of ERG11 mRNA expression in Candida albicans 0304103 at 32 ug/ml incubated for 24 hrs in presence of 32 ug/ml fluconazole by RT-PCR analysis", "type": "functional", "conditions": "dose 32.0 µg/ml", "outline": "as §1"}, "Candida albicans [17]": {"system": "Candida albicans", "assay": "Inhibition of biofilm formation in Candida albicans 0304103 at 0.12 to 64 ug/ml incubated for 24 hrs by XTT reduction assay", "type": "functional, organism-based", "conditions": "dose 0.12-64 µg/ml", "outline": "as §2"}, "Candida albicans [18]": {"system": "Candida albicans", "assay": "Synergistic antifungal activity against Candida albicans 10061 assessed as fluconazole MIC incubated for 48 hrs in presence of fluconazole by microdilution assay (reference value: fluconazole alone MIC = >[…] ug/ml)", "type": "functional"}, "Candida albicans [19]": {"system": "Candida albicans", "assay": "Inhibition of HDAC in Candida albicans supernatants using Boc-Lys(Ac)-AMC substrate incubated for 18 hrs by fluorescence based assay", "outline": "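Fungal whole-cell HDAC assay: C. albicans converted to protoplasts by snailase/mercaptoethanol (37 °C, 3 h), resuspended in PBS; compound 1–100 μM final, 35 °C 12 h, then Boc-Lys(Ac)-AMC 33 μM, 37 °C 6 h. Stopped with trypsin/Nonidet P-40 buffer, 37 °C 2 h; fluorescence Ex 360/Em 460 nm. Inhibition vs control after blank subtraction; three independent experiments.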"}, "Candida albicans [20]": {"system": "Candida albicans", "assay": "Synergistic antifungal activity against Candida albicans 10061 incubated for 48 hrs in presence of fluconazole by microdilution assay", "type": "functional", "outline": "as §3"}, "[21]": {"assay": "Toxicity in HUVEC", "type": "cell-based", "conditions": "human, HUVEC cells"}, "Candida albicans [22]": {"system": "Candida albicans", "assay": "Antifungal activity against Candida albicans 4108 incubated for 48 hrs by microdilution assay", "type": "functional", "outline": "as §3"}, "Candida albicans [23]": {"system": "Candida albicans", "assay": "microbe, parasite or virus in culture", "type": "functional, 0304103", "conditions": "Candida albicans, 0304103; time 48 hrs; read-out: MIC80"}, "Nakaseomyces glabratus": {"system": "Nakaseomyces glabratus", "assay": "Synergistic antifungal activity against Candida glabrata assessed as potentiation of VRC antifungal activity by measuring VRC incubated for 48 hrs in presence of fluconazole by checkerboard microdilution assay", "type": "functional, organism-based"}, "Candida albicans [24]": {"system": "Candida albicans", "assay": "Synergistic antifungal activity against Candida albicans 4108 assessed as fluconazole MIC incubated for 48 hrs in presence of fluconazole by microdilution assay (reference value: fluconazole alone MIC = >[…] ug/ml)", "type": "functional"}, "Candida albicans [25]": {"system": "Candida albicans", "assay": "Antifungal activity against Candida albicans 10061 incubated for 48 hrs by microdilution assay", "type": "functional", "outline": "as §3"}, "Candida tropicalis": {"system": "Candida tropicalis", "assay": "Synergistic antifungal activity against Candida tropicalis assessed as potentiation of ITC antifungal activity by measuring ITC incubated for 48 hrs in presence of fluconazole by checkerboard microdilution assay", "type": "functional, organism-based"}}, "note": "The source made the active and inactive calls. The rule behind the calls is not given here."}
{"smiles": "O=C(Cc1ccc(OCCCn2c3c(c4cccc(Cl)c42)CCNC3)cc1)NO", "values": [{"measurement": "Activity", "setting": "Candida albicans [1]", "value": "Active"}, {"measurement": "inhibition", "setting": "Candida albicans [2]", "value": "Active"}, {"measurement": "MIC80", "setting": "Candida albicans [3]", "value": "> 64", "unit": "µg/mL"}, {"measurement": "Activity", "setting": "Candida albicans [4]", "value": "inactive"}, {"measurement": "Activity", "setting": "Candida albicans [5]", "value": "Dose-dependent effect"}, {"measurement": "MIC80", "setting": "Candida albicans [6]", "value": 2, "unit": "µg/mL"}, {"measurement": "MIC80", "setting": "Pichia kudriavzevii [7]", "value": 64, "unit": "µg/mL"}, {"measurement": "fractional inhibitory concentration index (FICI)", "setting": "Pichia kudriavzevii [8]", "value": 0.25}, {"measurement": "MIC80", "setting": "Candida albicans [9]", "value": 2, "unit": "µg/mL"}, {"measurement": "Activity", "setting": "Candida albicans [10]", "value": "Active"}, {"measurement": "Activity", "setting": "Candida albicans [11]", "value": "inactive"}, {"measurement": "Activity", "setting": "Candida albicans [12]", "value": "Active"}, {"measurement": "Activity", "setting": "Candida albicans [13]", "value": "Active"}, {"measurement": "IC50", "setting": "[14]", "value": 11.5, "unit": "µM"}, {"measurement": "MIC80", "setting": "Candida albicans [15]", "value": 2, "unit": "µg/mL"}, {"measurement": "Activity", "setting": "Candida albicans [16]", "value": "Active"}, {"measurement": "inhibition", "setting": "Candida albicans [17]", "value": "inactive"}, {"measurement": "MIC80", "setting": "Candida albicans [18]", "value": 2, "unit": "µg/mL"}, {"measurement": "inhibition", "setting": "Candida albicans [19]", "value": "Active"}, {"measurement": "MIC80", "setting": "Candida albicans [20]", "value": 2, "unit": "µg/mL"}, {"measurement": "IC50", "setting": "[21]", "value": 9.64, "unit": "µM"}, {"measurement": "MIC80", "setting": "Candida albicans [22]", "value": 64, "unit": "µg/mL"}, {"measurement": "MIC80", "setting": "Candida albicans [23]", "value": 0.25, "unit": "µg/mL"}, {"measurement": "Activity", "setting": "Nakaseomyces glabratus", "value": "Active"}, {"measurement": "MIC80", "setting": "Candida albicans [24]", "value": 0.25, "unit": "µg/mL"}, {"measurement": "MIC80", "setting": "Candida albicans [25]", "value": "> 64", "unit": "µg/mL"}, {"measurement": "Activity", "setting": "Candida tropicalis", "value": "Active"}]}
